Among the data in ChEMBL document CHEMBL1121371, “Antihypertensive 5,6-diarylpyridazin-3-ones” (1980) are BP and Heart rate values, retold here.

The source made the active and inactive calls. No cut-off for these calls is given here.

The subject of experiment [1] is Rattus norvegicus. Put plainly: Antihypertensive activity in spontaneously hypertensive rats was measured as average blood pressure at 75 mg/kg, p.o. after 24 hours of postdose-1. Type of experiment: functional. The settings on record: route oral.
Experiment [2] deals with Rattus norvegicus. Put plainly: Antihypertensive activity in spontaneously hypertensive rats was measured as average blood pressure at 75 mg/kg, p.o. after 24 hours of postdose-2. Type of experiment: functional. The settings on record: route oral.
The subject of experiment [3] is Rattus norvegicus. The experiment is described as follows: Antihypertensive activity in spontaneously hypertensive rats was measured as average blood pressure at 75 mg/kg, p.o. before predose. Type of experiment: functional. The following applies: route oral.
In experiment [4] the test system is Rattus norvegicus. The experiment is described as follows: Antihypertensive activity in spontaneously hypertensive rats was measured as average blood pressure at 75 mg/kg, p.o. after 4 hours of postdose-2. Format: functional. The settings on record: route oral.
The test system of experiment [5] is Rattus norvegicus. Put plainly: Antihypertensive activity in spontaneously hypertensive rats was measured as average blood pressure at 75 mg/kg, po after 4 hours of postdose-1. Format: functional.
The subject of experiment [6] is Rattus norvegicus. Put plainly: Antihypertensive activity in spontaneously hypertensive rats was measured as average blood pressure at 30 mg/kg, p.o. after 4 hours of postdose-2. Format: functional. The settings on record: route oral. The method in brief:
(§1)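 Spontaneously hypertensive rats aged 12 to 16 weeks, in groups of five with systolic pressure of 170 mmHg or more. Oral dosing as a solution or suspension in 0.25% methylcellulose, 5 mL/kg, with a vehicle control group. Tail-cuff systolic pressure was read predose and 4 and 24 h after each of two doses. Values were compared with predose by Student's t test.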

The species named for experiment [7] is Rattus norvegicus. The experiment is described as follows: Antihypertensive activity in spontaneously hypertensive rats was measured as decrease in heart rate; (-)=decreased heart rate. Format: functional, organism-based.
Experiment [8] has as its system Rattus norvegicus. Put plainly: Antihypertensive activity in spontaneously hypertensive rats was measured as average blood pressure at 10 mg/kg, p.o. before predose. Format: functional. The following applies: route oral. The method in brief:
as §1

In experiment [9] the test system is Rattus norvegicus. Put plainly: Antihypertensive activity in spontaneously hypertensive rats was measured as average blood pressure at 100 mg/kg, po after 24 hours of postdose-2. Format: functional. The method in brief: as §1
The test system of experiment [10] is Rattus norvegicus. The experiment is described as follows: Antihypertensive activity in spontaneously hypertensive rats was measured as average blood pressure at 10 mg/kg, p.o. after 4 hours of postdose-2. Type of experiment: functional. The following applies: route oral. The method in brief: as §1
Experiment [11] relates to Rattus norvegicus. The experiment is described as follows: Antihypertensive activity in spontaneously hypertensive rats was measured as average blood pressure at 100 mg/kg, p.o. after 4 hours of postdose-2. Type of experiment: functional. The following applies: route oral. In short, it runs like this:
as §1

Experiment [12] relates to Rattus norvegicus. The experiment is described as follows: Antihypertensive activity in spontaneously hypertensive rats was measured as average blood pressure at 30 mg/kg, po after 4 hours of postdose-1. Format: functional. In short, it runs like this: as §1
Experiment [13] has as its system Rattus norvegicus. The experiment is described as follows: Antihypertensive activity in spontaneously hypertensive rats was measured as average blood pressure at 30 mg/kg, p.o. after 24 hours of postdose-2. Format: functional. The settings on record: route oral. The method in brief: as §1
The test system of experiment [14] is Rattus norvegicus. Put plainly: Antihypertensive activity in spontaneously hypertensive rats was measured as average blood pressure at 30 mg/kg, p.o. after 24 hours of postdose-1. Format: functional. The following applies: route oral. In short, it runs like this: as §1
In experiment [15] the test system is Rattus norvegicus. Put plainly: Antihypertensive activity in spontaneously hypertensive rats was measured as average blood pressure at 100 mg/kg, p.o. before predose. Format: functional. The following applies: route oral. The method in brief:
as §1

For experiment [16], the system named is Rattus norvegicus. Put plainly: Antihypertensive activity in spontaneously hypertensive rats was measured as average blood pressure at 10 mg/kg, p.o. after 24 hours of postdose-1. Type of experiment: functional. The following applies: route oral. The method in brief:
as §1

For experiment [17], the system named is Rattus norvegicus. Put plainly: Antihypertensive activity in spontaneously hypertensive rats was measured as average blood pressure at 30 mg/kg, p.o. before predose. Type of experiment: functional. The following applies: route oral. The method in brief:
as §1

The test system of experiment [18] is Rattus norvegicus. Put plainly: Antihypertensive activity in spontaneously hypertensive rats was measured as average blood pressure at 100 mg/kg, p.o. after 4 hours of postdose-1. Format: functional. The following applies: route oral. In short, it runs like this:
as §1

The test system of experiment [19] is Rattus norvegicus. Put plainly: Antihypertensive activity in spontaneously hypertensive rats was measured as average blood pressure at 10 mg/kg, p.o. after 4 hours of postdose-1. Format: functional. The settings on record: route oral. In short, it runs like this: as §1
In experiment [20] the test system is Rattus norvegicus. The experiment is described as follows: Antihypertensive activity in spontaneously hypertensive rats was measured as average blood pressure at 100 mg/kg, p.o. after 24 hours of postdose-1. Format: functional. The following applies: route oral. The method in brief:
as §1

The subject of experiment [21] is Rattus norvegicus. Put plainly: Antihypertensive activity in spontaneously hypertensive rats was measured as average blood pressure at 10 mg/kg, p.o. after 24 hours of postdose-2. Format: functional. The following applies: route oral. The method in brief: as §1
The species named for experiment [22] is Rattus norvegicus. The experiment is described as follows: Antihypertensive activity in spontaneously hypertensive rats was measured; (+)=Increased heart rate. Type of experiment: functional, organism-based.

For `CC(=O)c1c(-c2ccccc2)c(-c2ccccc2)nn(CCO)c1=O`, the BP turned out to be 163 mmHg with Rattus norvegicus [1]; 176 mmHg in the experiment on Rattus norvegicus [2]; 200 mmHg in the experiment with Rattus norvegicus [3]; 164 mmHg with Rattus norvegicus [4]; 181 mmHg in the experiment on Rattus norvegicus [5].
Turning to `CC(=O)c1c(-c2ccc(Cl)cc2)c(-c2ccc(Cl)cc2)nn(CCN2CCCC2)c1=O`, the BP with Rattus norvegicus [6] turned out to be 191 mmHg; in the experiment with Rattus norvegicus [8], 208 mmHg; with Rattus norvegicus [9], 146 mmHg; in the experiment on Rattus norvegicus [10] it was 202 mmHg; in the experiment with Rattus norvegicus [11], 142 mmHg; in the experiment on Rattus norvegicus [12] it was 200 mmHg. The BP with Rattus norvegicus [13] is on record as 199 mmHg; in the experiment on Rattus norvegicus [14], 187 mmHg; in the experiment on Rattus norvegicus [15], 192 mmHg; in the experiment with Rattus norvegicus [16], 204 mmHg; in the experiment with Rattus norvegicus [17], 212 mmHg; with Rattus norvegicus [18], 155 mmHg. Also, the BP amounted to 205 mmHg with Rattus norvegicus [19], 138 mmHg with Rattus norvegicus [20] and 207 mmHg with Rattus norvegicus [21]. Moreover, the BP result in the experiment filed under Rattus norvegicus [7] was “inactive”.
As for `O=c1c(-c2ccccc2)c(-c2ccccc2)c(-c2ccccc2)nn1CCO`, the BP with Rattus norvegicus [9] was determined as 188 mmHg; in the experiment on Rattus norvegicus [11] it was 176 mmHg; in the experiment with Rattus norvegicus [15] it was 200 mmHg; in the experiment with Rattus norvegicus [18], 173 mmHg; in the experiment with Rattus norvegicus [20] it was 187 mmHg. Also, the Heart rate result in the experiment filed under Rattus norvegicus [22] is recorded as “Increased heart rate”.
